What was measured:
A549 = assay: Antiproliferative activity against human A549 cells assessed as reduction in cell viability incubated for 4 days by coulter counter method; format: functional, cell-based; details: A549, 96 h
Method in brief: (§1)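 Cancer cells were seeded at 50,000 per well in DMEM with 5% FBS. They were exposed to six compound doses for 4 days, with DMSO as vehicle control and a reference inhibitor as positive control. Cells were counted by Coulter counter. Survival ratio is treated cell number over vehicle cell number. IC50 was taken from dose–response curves. Triplicate experiments.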

MDA-MB-231 = assay: Antiproliferative activity against human MDA-MB-231 cells assessed as reduction in cell viability incubated for 4 days by coulter counter method; format: functional, cell-based; details: MDA-MB-231, 96 h; method in brief: as §1
HeLa = assay: Antiproliferative activity against human HeLa cells assessed as reduction in cell viability incubated for 4 days by coulter counter method; format: functional, cell-based; details: 96 h; method in brief: as §1
CWR22R = assay: Antiproliferative activity against human 22Rv1 cells assessed as reduction in cell viability incubated for 4 days by coulter counter method; format: functional, cell-based; details: 22Rv1, 96 h; method in brief: as §1
PC-3 = assay: Antiproliferative activity against human PC3 cells assessed as reduction in cell viability incubated for 4 days by coulter counter method; format: functional, cell-based; details: PC-3, 96 h
Method in brief: (§2)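 Cells seeded at 50,000 per well in DMEM with 5% FBS, exposed to six concentrations of compound for 4 days; DMSO as vehicle control. Cell numbers counted on a Coulter counter; survival ratio = treated/vehicle cell count. IC50 taken from dose-response curves. Triplicate experiments, mean ± SD.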

SK-OV-3 = assay: Antiproliferative activity against human SKOV3 cells assessed as reduction in cell viability incubated for 4 days by coulter counter method; format: functional, cell-based; details: SK-OV-3, 96 h; method in brief: as §2
[1] = Stability of compound in cell culture medium assessed as compound hydrolysis measured after 0.5 hrs; format: physicochemical
[2] = Stability of compound in cell culture medium assessed as compound hydrolysis measured after 1 hr; format: physicochemical
[3] = Stability of compound in cell culture medium assessed as compound hydrolysis measured after 3 hrs; format: physicochemical
[4] = Stability of compound in cell culture medium assessed as compound hydrolysis measured after 8 hrs; format: physicochemical
[5] = Stability of compound in cell culture medium assessed as compound hydrolysis measured after 24 hrs; format: physicochemical
[6] = Drug concentration in ovariectomized nu/nu mouse plasma assessed 3-(4-morpholinopyrido [3',2':4,5] furo [3,2-d] pyrimidin-2-yl)phenol at 10 mg/kg, ip measured after 0.5 hrs by UHPLC-MS analysis; format: ADME, organism-based; details: in vivo
[7] = Drug concentration in ovariectomized nu/nu mouse plasma assessed 3-(4-morpholinopyrido [3',2':4,5] furo [3,2-d] pyrimidin-2-yl)phenol at 10 mg/kg, ip measured after 1 hr by UHPLC-MS analysis; format: ADME, organism-based; details: in vivo
[8] = Drug concentration in ovariectomized nu/nu mouse plasma assessed 3-(4-morpholinopyrido [3',2':4,5] furo [3,2-d] pyrimidin-2-yl)phenol at 10 mg/kg, ip measured after 3 hrs by UHPLC-MS analysis; format: ADME, organism-based; details: in vivo
[9] = Drug concentration in ovariectomized nu/nu mouse plasma assessed 3-(4-morpholinopyrido [3',2':4,5] furo [3,2-d] pyrimidin-2-yl)phenol at 10 mg/kg, ip measured after 8 hrs by UHPLC-MS analysis; format: ADME, organism-based; details: in vivo
[10] = Drug concentration in ovariectomized nu/nu mouse plasma assessed 3-(4-morpholinopyrido [3',2':4,5] furo [3,2-d] pyrimidin-2-yl)phenol at 10 mg/kg, ip measured after 24 hrs by UHPLC-MS analysis; format: ADME, organism-based; details: in vivo
[11] = Cmax in ovariectomized nu/nu mouse assessed 3-(4-morpholinopyrido [3',2':4,5] furo [3,2-d] pyrimidin-2-yl)phenol at 10 mg/kg, ip measured upto 24 hrs by UHPLC-MS analysis; format: ADME, organism-based; parameters: dose 10 mg/kg, route intraperitoneal; details: in vivo
[12] = Tmax in ovariectomized nu/nu mouse assessed 3-(4-morpholinopyrido [3',2':4,5] furo [3,2-d] pyrimidin-2-yl)phenol at 10 mg/kg, ip measured upto 24 hrs by UHPLC-MS analysis; format: ADME, organism-based; details: in vivo
[13] = Half life in ovariectomized nu/nu mouse assessed 3-(4-morpholinopyrido [3',2':4,5] furo [3,2-d] pyrimidin-2-yl)phenol at 10 mg/kg, ip measured upto 24 hrs by UHPLC-MS analysis; format: ADME, organism-based; details: in vivo
[14] = AUC in ovariectomized nu/nu mouse assessed 3-(4-morpholinopyrido [3',2':4,5] furo [3,2-d] pyrimidin-2-yl)phenol at 10 mg/kg, ip measured upto 24 hrs by UHPLC-MS analysis; format: ADME, organism-based; parameters: time < 24 hr, dose 10 mg/kg, route intraperitoneal; details: in vivo
[15] = Drug concentration in ovariectomized nu/nu mouse plasma assessed 3-(4-morpholinopyrido [3',2':4,5] furo [3,2-d] pyrimidin-2-yl)phenol at 10 mg/kg, po measured after 1 hr by UHPLC-MS analysis; format: ADME, organism-based; details: in vivo
Method in brief: (§3)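 Female ovariectomized Nu/Nu mice, 4–6 weeks old, n = 5 per group. Single 10 mg/kg oral gavage in 5% DMSO/40% PEG 400/55% saline. Orbital-sinus blood was taken at 0.5, 1, 3, 8 and 24 h, one sampling per group, into EDTA. Plasma was spun at 4 °C and stored at −80 °C. The prodrug's boronic acid metabolite and phenol were quantified by C18 UHPLC–TSQ MS/MS with an acetonitrile/water 0.05% formic acid gradient.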

[16] = Drug concentration in ovariectomized nu/nu mouse plasma assessed 3-(4-morpholinopyrido [3',2':4,5] furo [3,2-d] pyrimidin-2-yl)phenol at 10 mg/kg, po measured after 3 hrs by UHPLC-MS analysis; format: ADME, organism-based; details: in vivo; method in brief: as §3

Drug degradation [1]: 0.04 µM | Drug degradation [2]: 0.01 µM | Drug degradation [3]: 0 µM | Drug degradation [4]: 0 µM | Drug degradation [5]: 0 µM | Cp [6]: 14.9 ng/mL | Cp [7]: 5.4 ng/mL | Cp [8]: 1.3 ng/mL | Cp [9]: 1 ng/mL | Cp [10]: 0.4 ng/mL | Cmax [11]: 14.9 ng/mL | Tmax [12]: 0.5 h | t1/2 [13]: 12.4 h | AUC [14]: 32.3 ng·h/mL | Cp [15]: 8.2 ng/mL | Cp [16]: 6.5 ng/mL
SMILES: CC1(C)OB(c2cccc(-c3nc(N4CCOCC4)c4oc5ncccc5c4n3)c2)OC1(C)C
IC50 (A549): 570 nM | IC50 (MDA-MB-231): 440 nM | IC50 (HeLa): 3820 nM | IC50 (CWR22R): 660 nM | IC50 (PC-3): 720 nM | IC50 (SK-OV-3): 1330 nM
